Plk1 PBD FP – Plk1 polo box domain binding inhibitors, primary screen, biochemical, fluorescence polarization; Plk1 PBD phosphopeptide binding; inhibition, %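 (tested at about 20 µM)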; Serine/threonine-protein kinase PLK1 (Homo sapiens), P53350; 0.13% of 97,000 active; in the data active = inhibition above about 34%, passing the limit was not always enough
Target sequence (P53350 whole entry, looked up, the tested form may be a part): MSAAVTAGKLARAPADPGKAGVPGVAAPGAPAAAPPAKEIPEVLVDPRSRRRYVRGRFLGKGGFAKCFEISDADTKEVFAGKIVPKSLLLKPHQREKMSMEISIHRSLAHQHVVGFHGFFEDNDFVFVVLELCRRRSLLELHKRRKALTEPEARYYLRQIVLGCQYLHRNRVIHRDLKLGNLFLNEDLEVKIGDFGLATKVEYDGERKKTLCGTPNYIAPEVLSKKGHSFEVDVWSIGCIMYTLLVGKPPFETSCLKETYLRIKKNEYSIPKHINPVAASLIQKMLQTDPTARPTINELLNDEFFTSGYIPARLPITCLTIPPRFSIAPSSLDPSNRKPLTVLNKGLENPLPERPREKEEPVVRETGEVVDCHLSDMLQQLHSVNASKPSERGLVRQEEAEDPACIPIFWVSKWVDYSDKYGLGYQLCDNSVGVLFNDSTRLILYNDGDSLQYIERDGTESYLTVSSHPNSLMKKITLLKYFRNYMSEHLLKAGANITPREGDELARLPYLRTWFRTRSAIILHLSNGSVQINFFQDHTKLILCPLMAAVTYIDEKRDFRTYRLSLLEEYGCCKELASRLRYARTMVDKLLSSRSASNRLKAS
AP complement – alternative complement pathway inhibitors, primary screen, biochemical, ELISA, human serum, orthogonally pooled compounds; LPS-coated ELISA, C3 deposition; tested in compound mixtures; inhibition, % at 5 µM; 0.08% of 62,000 active; AID 1235, 2008;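 active = inhibition above 30% in each of the two pooled mixtures holding the compound, so the lower value exceeds 30%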;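 also: 0% = serum in Mg-EGTA without compound and 100% = EDTA serum blank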
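Test system: human serum complement alternative pathway, C3 deposition onto LPS / Medium: Mg2+-EGTA GVB++ buffer containing human serum at 1:15 dilution / Probe or stimulus: Plate-bound LPS / Times: 1 h at 37 °C / Signal: ELISA with HRP anti-human C3 antibody, TMB substrate, absorbance 450 nm / Measure: percent inhibition / Repeats: two pool placements per compound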
PLK1 kinase inh – human PLK1 kinase inhibitors, primary screen, biochemical, TR-FRET; recombinant PLK1 kinase, TR-FRET peptide phosphorylation; 0.53% of 97,000 active; Serine/threonine-protein kinase PLK1 (Homo sapiens), P53350; AID 619, 2007; inhibition, % at 10 µM;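 active = inhibition of 50% or more in the single-concentration screen; inactive = inhibition below 50%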;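 also: 0% = DMSO max control and 100% = H-89 dihydrochloride min control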
PTK2B oligo ant – antagonists of Pyk2 self-association, primary screen, Q293 cells, FERM NanoBiT luminescence, HTS; Protein-tyrosine kinase 2-beta (Homo sapiens), Q14289; stronger effect = lower value; z-score (the deposit names both 25 µM and 10 µM); 0.83% of 99,000 active;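 active = Z-score of -3 or lower, scaled per plate to the spread of control and sample wells; inactive = z-score above -3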;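 also: negative z-score means lost luminescence so less FERM oligomerization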
HePTP inhibitor – inhibitors of human HePTP phosphatase, primary screen, biochemical, absorbance, leukemia target | Tyrosine-protein phosphatase non-receptor type 7 (Homo sapiens), P35236 | recombinant HePTP phosphatase activity, OD absorbance | inhibition, % at 20 µM | 0.64% of 110,000 active | AID 521, 2006; in the data active = inhibition above about 50%;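 also: plate controls were vehicle for no effect and reference inhibitor for full effect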
HEK293 NFkB inh – inhibitors of PMA/ionomycin-induced NF-kB reporter, primary screen, antigen receptor NF-kB inhibitor project, cell-based, HEK-293 luciferase reporter, luminescence; 0.21% of 62,000 active; inhibition, % at 3 µM; HEK-293 NF-kB luciferase reporter; AID 465, 2006;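 active = inhibition above the mean of all tested compounds plus 3 SD, cut at about 40% in these data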;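 also: 0% = stimulated DMSO wells and 100% = 10 µM reference inhibitor 5653914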
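System: NF-kB luciferase reporter HEK-293 cells | Replication: Single test | Control set: DMSO vs reference inhibitor | Evaluation: % inhibition | Schedule: 1 h pretreatment, 16 h stimulation, 37 °C | Probe or stimulus: PMA with ionomycin | Compound dosing: One dose, 3 µM | Detection: Luciferase luminescence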
Numbers without * were called inactive; nt = not tested or not shown. An excerpt weighted towards active compounds, which were near 1.5% of everything screened.

SMILES	Plk1 PBD FP	AP complement	PLK1 kinase inh	PTK2B oligo ant	HePTP inhibitor	HEK293 NFkB inh
CC(C)(C)c1csc(NC(=O)c2ccc(Cl)s2)n1	2	nt	-5	-3*	nt	-4
CCCCCc1nc2sc3c(c2c(=O)n1N)CC(C)CC3 (centres undefined)	nt	nt	nt	nt	-6	nt
NNC(=O)C1(c2ccccc2)CCCC1	nt	nt	nt	nt	-2	nt
Nc1ccc(NC(=O)c2ccccc2)cc1	nt	nt	nt	nt	7	nt
CCOc1ccc(-c2[nH]ncc2Oc2ccccc2OC)c(O)c1	-9	8	-6	-3*	8	6
COCCn1c(C)cc(C(=O)CSc2n[nH]c(N)n2)c1C	-1	9	-5	-0.16	5	9
CC(C)c1ccc(C(C(=O)NC(C)(C)C)N(C(=O)CNC(=O)c2ccco2)c2cccnc2)cc1 (centres undefined)	1	nt	-13	0.28	nt	nt
Cc1ccc(S(=O)(=O)c2nc(Nc3nccs3)sc2Cl)cc1	1	-8	-9	-3.1*	3	12
COc1cccc(NC(=O)COC(=O)c2c3c(nc4ccccc24)CCC(C)C3)c1 (centres undefined)	-9	nt	-9	-4.7*	nt	nt
COc1ccc(OC)c(S(=O)(=O)N2CCN(c3ccccc3)CC2)c1	nt	nt	nt	nt	8	nt
Cc1nn(-c2ccccc2C(=O)O)c(=O)c2ccccc12	-1	11	0	-0.14	15	0
CCOC(=O)c1c(N)sc(C)c1-c1ccc(CC(C)C)cc1	nt	nt	nt	nt	8	nt
O=C(c1ccc(S(=O)(=O)N2CCC(c3nc4ccccc4s3)CC2)cc1)N1CCOCC1	nt	-8	nt	0.19	-9	0
CN1C(=O)N(C)C(c2ccccc2)(c2ccccc2)C1=O	nt	nt	nt	nt	5	nt
C=CCN1C(=O)C(C)(C)Nc2ccccc21	2	3	-17	-0.71	9	-4
CCc1ccc(OCCNC(=O)CN(c2ccc(C)cc2)S(C)(=O)=O)cc1	nt	nt	nt	nt	2	nt
CCc1ccc(NSc2ccccc2[N+](=O)[O-])cc1	-27	nt	5	-3*	nt	nt
O=C(OCn1nnc2ccccc2c1=O)c1cn(-c2ccccc2)nc1-c1cccnc1	-4	2	-18	-4.1*	8	0
COc1ccc(-c2nn(-c3ccccc3)cc2/C=N/NC(=O)c2ccc(Br)o2)cc1	-11	nt	-1	-3.1*	nt	nt
FC(F)Sc1ccc(Nc2ncnc3nc[nH]c23)cc1	9	nt	60*	0.27	nt	-8
Cc1nn(-c2ccccc2)c2c1C1(C(=O)Nc3ccccc31)N1C(=N2)Sc2ccccc21 (centres undefined)	-4	-5	-6	-4.2*	-15	-3
COc1cccc(OC)c1-c1nn2c(-c3ccccc3Cl)nnc2s1	-15	nt	-10	-3*	6	nt
Cc1nnc(SCC(=O)NCC(=O)c2ccccc2)s1	nt	nt	nt	nt	10	nt
CCS(=O)(=O)n1nc(-c2ccc(Cl)cc2)nc1SC	-4	nt	-7	-1.1	nt	nt
NNC(=O)COc1ccccc1OCCOCCOc1ccccc1OCC(=O)NN	nt	nt	nt	nt	-12	nt
SMILES	Plk1 PBD FP	AP complement	PLK1 kinase inh	PTK2B oligo ant	HePTP inhibitor	HEK293 NFkB inh
Cc1cc(=O)[nH]c(N/N=C/c2ccc(O)cc2)n1	nt	nt	nt	nt	-2	nt
Cc1nc(=O)c(-c2ccccc2)c(C)n1-c1ccc(OCC(=O)O)cc1	nt	nt	nt	nt	8	nt
CCOc1ccc(-c2nc(N)ncc2Oc2cccc(OC)c2)c(O)c1	-7	nt	-7	-3.2*	nt	nt
O=C(Cc1cccs1)N(Cc1ccco1)C1(C(=O)NC2CCCCC2)CCCCC1	7	nt	2	-4.2*	nt	nt
NC1=NC(=O)/C(=C/c2ccc(-c3cc([N+](=O)[O-])ccc3Cl)o2)S1	nt	nt	nt	nt	99*	nt
O=C(CN1C(=O)NC2(CCCCCCC2)C1=O)N1CCOCC1	-10	39*	-12	0.57	2	7
O=C(/C=C/c1ccco1)Nc1cccc([N+](=O)[O-])c1	nt	nt	nt	nt	62*	nt
COc1ccc(/C=N/NC(=O)c2cc(-c3ccc4ccccc4c3)n[nH]2)cc1O	nt	nt	nt	nt	68*	nt
COC(=O)c1ccccc1NC(=O)N1CCN(C/C=C/c2ccccc2)CC1	-7	0	-9	-0.29	3	4

From PubChem
